For assay [1], the system named is MOLT-4. Put plainly: Anticancer activity against human MOLT4 cells assessed as cell viability after 72 hrs by MTT reduction assay. In kind it is functional, cell-based. The note with it: MOLT-4, 72 h. An outline of the steps:
(§1)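 Cells grown in RPMI 1640 with 10% FBS, 100 units/ml penicillin-G and streptomycin, 37 °C, 5% CO2. A549, MCF-7 and NIH/3T3 grown as monolayers, K562 and MOLT-4 in suspension. Seeding densities (cells/ml): A549 40,000, K562 40,000, MCF-7 30,000, MOLT-4 40,000, NIH/3T3 50,000. Overnight at 37 °C, then 3-4 concentrations added.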
A general note: Tetrazolium assays rely on reduction of a dye to a coloured formazan, in cell work by metabolically active cells.

Assay [2] relates to MCF7. Description: Anticancer activity against human MCF7 cells assessed as cell viability after 72 hrs by MTT reduction assay. In kind it is functional, cell-based. The note with it: MCF7, 72 h. An outline of the steps: as §1
The test system of assay [3] is K562. Description: Anticancer activity against human K562 cells assessed as cell viability after 72 hrs by MTT reduction assay. Format: functional, cell-based. The note with it: K562, 72 h. An outline of the steps:
as §1

The subject of assay [4] is A549. Description: Anticancer activity against human A549 cells assessed as cell viability after 72 hrs by MTT reduction assay. Format: functional, cell-based. The note with it: A549, 72 h. Put shortly: as §1
Assay [5] has as its system NIH3T3. Description: Anticancer activity against mouse NIH/3T3 cells assessed as cell viability after 72 hrs by MTT reduction assay. Format: cell-based. The note with it: NIH3T3, 72 h. Put shortly:
as §1

For assay [6], the system named is MOLT-4. Put plainly: Anticancer activity against human MOLT4 cells assessed as cell viability at 25 uM after 72 hrs by trypan blue exclusion assay. Format: functional. The note with it: MOLT-4, 72 h, read-out: Activity. An outline of the steps: (§2)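 MOLT-4 cells in RPMI 1640 with 10% FBS, grown in suspension at 37 °C, 5% CO2. Cells exposed for 72 h as in the MTT assay, with each compound at a single concentration. Suspension mixed 1:1 with trypan blue. Clear (viable) and blue cells counted on a hemocytometer. Percent viable cells expressed relative to control wells.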

In assay [7] the test system is MOLT-4. Put plainly: Anticancer activity against human MOLT4 cells assessed as cell viability at 10 uM after 72 hrs by trypan blue exclusion assay. Format: functional. The note with it: MOLT-4, 72 h, read-out: Activity. An outline of the steps: as §2
For assay [8], the system named is MOLT-4. Put plainly: Anticancer activity against human MOLT4 cells assessed as cell viability at 20 uM after 72 hrs by trypan blue exclusion assay. Format: functional. The note with it: MOLT-4, 72 h, read-out: Activity. Put shortly: as §2
Assay [9] relates to MOLT-4. Description: Anticancer activity against human MOLT4 cells assessed as cell viability at 75 uM after 72 hrs by trypan blue exclusion assay. In kind it is functional. The note with it: MOLT-4, 72 h, read-out: Activity. Put shortly:
as §2

Assay [10] deals with MOLT-4. Description: Anticancer activity against human MOLT4 cells assessed as cell viability at 50 uM after 72 hrs by trypan blue exclusion assay. Format: functional. The note with it: MOLT-4, 72 h, read-out: Activity. Put shortly:
as §2

Assay [11] relates to MOLT-4. Description: Anticancer activity against human MOLT4 cells assessed as cell viability at 65 uM after 72 hrs by trypan blue exclusion assay. In kind it is functional. The note with it: MOLT-4, 72 h, read-out: Activity. An outline of the steps: as §2
In assay [12] the test system is MOLT-4. Description: Anticancer activity against human MOLT4 cells assessed as cell viability at 40 uM after 72 hrs by trypan blue exclusion assay. The note with it: MOLT-4, 72 h, read-out: Activity. Format: functional. An outline of the steps:
as §2

Assay [13] relates to MOLT-4. Description: Anticancer activity against human MOLT4 cells assessed as cell viability at 100 uM after 72 hrs by trypan blue exclusion assay. In kind it is functional. The note with it: MOLT-4, 72 h, read-out: Activity. Put shortly:
as §2

Where only a bound is given, the exact number is not on record here.

Consider `CC1Oc2ccc(Br)cc2C=C1/C=C1\NC(=O)NC1=O` (racemic), for which the IC50 turned out to be 24.8 µM in assay [1]; 15.3 µM in [2]; 10.6 µM in [3]; 17.5 µM in assay [4]; 25.2 µM in [5]. Besides, the viability at 25 µM in assay [6] came out at 41.3%.
Consider `CCN1C(=O)S/C(=C\C2=Cc3cccc(OC)c3OC2)C1=O`, for which the IC50 in assay [1] is 13.2 µM; in assay [2], 89.1 µM; in [3], 90.4 µM; in assay [4] it was greater than 200 µM; in [5], 75 µM. Moreover, in [7], the viability at 10 µM was found to be 53.2%.
In the case of `CCN1C(=O)S/C(=C\C2=Cc3ccccc3OC2)C1=O`, the IC50 in assay [1], in assay [2], in assay [3] and in [4] was greater than 200 µM in each case.
Consider `O=C1NC(=O)/C(=C/C2=Cc3ccccc3OC2)N1`, for which the IC50 in [1] stood at 21.3 µM; in [2], 8.1 µM; in [3], 55.7 µM; in assay [4], 29.7 µM; in assay [5], 180 µM. For the same compound, the viability at 20 µM in assay [8] came to 53.3%.
For `O=C(O)CN1C(=O)/C(=C/C2=Cc3cc(Br)ccc3OC2)SC1=S`, the IC50 in [1], in assay [2], in [3] and in [4] was greater than 25 µM in each case.
Regarding `CCN1C(=O)S/C(=C\C2=Cc3cc(Br)ccc3OC2C)C1=O` (racemic), the IC50 in [1], in [2], in assay [3] and in assay [4] was greater than 100 µM each time.
With `O=C1NC(=O)/C(=C/C2=Cc3cc(Br)ccc3OC2)N1`, the IC50 stood at 77.5 µM in assay [1]; 51 µM in assay [2]; 79.3 µM in assay [3]; 19.3 µM in assay [4]; 35.9 µM in assay [5]. Moreover, in assay [9], the viability at 75 µM was found to be 60.1%.
Turning to `CN1C(=O)S/C(=C\C2=Cc3ccccc3OC2)C1=O`, the IC50 in assay [1], in [2], in assay [3] and in assay [4] was greater than 100 µM throughout.
For the compound `CC1Oc2ccc(Br)cc2C=C1/C=C1\SC(=S)NC1=O` (racemic), the IC50 in [1] was 20.5 µM; in assay [2], 19.9 µM; in assay [3], 31.6 µM; in [4], 47.5 µM; in [5], 28.7 µM. The viability at 20 µM in [8] was 53.1%.
As for `O=C1NC(=O)/C(=C/C2=Cc3cc(Br)ccc3OC2)S1`, the IC50 was 54.7 µM in assay [1]; 57.9 µM in assay [2]; 49.8 µM in assay [3]; 79.5 µM in assay [4]; 56.5 µM in assay [5]. The viability at 50 µM in [10] amounted to 52.7%.
Turning to `COc1cccc2c1OCC(/C=C1\SC(=S)N(CC(=O)O)C1=O)=C2`, the IC50 in [1], in assay [2], in assay [3] and in assay [4] was greater than 200 µM each time.
For `O=C1NC(=S)S/C1=C\C1=Cc2ccccc2OC1`, the IC50 in assay [1] amounted to 52 µM; in [2], 68.7 µM; in [3], 55.3 µM; in assay [4], 73.1 µM; in [5] it was 72.4 µM. In assay [10], the viability at 50 µM is 49.3%.
As to `CN1C(=N)NC(=O)/C1=C/C1=Cc2ccccc2OC1`, the IC50 was 72 µM in [1]; 149 µM in assay [2]; 96.5 µM in [3]; 89.4 µM in assay [4]; 106 µM in [5]. Further, in assay [9], the viability at 75 µM came out at 49.5%.
As to `CC1Oc2ccc(Br)cc2C=C1/C=C1\SC(=O)NC1=O` (racemic), the IC50 in assay [1] amounted to 64.5 µM; in assay [2], 67.6 µM; in assay [3], 77 µM; in assay [4], 65.5 µM; in assay [5], 56.2 µM. The viability at 65 µM in assay [11] was found to be 53.3%.
Take `O=C(O)CN1C(=O)/C(=C/C2=Cc3ccccc3OC2)SC1=S`: the IC50 in assay [1], in assay [2], in assay [3] and in assay [4] was greater than 100 µM throughout.
With `CC1Oc2ccc(Br)cc2C=C1/C=C1\SC(=S)N(CC(=O)O)C1=O` (racemic), the IC50 in assay [1], in assay [2], in assay [3] and in assay [4] was greater than 50 µM in each case.
As to `O=C1NC(=S)S/C1=C\C1=Cc2cc(Br)ccc2OC1`, the IC50 in assay [1] is 38.2 µM; in [2], 40.4 µM; in [3] it was 33.7 µM; in assay [4], 51 µM; in assay [5] it was 27.8 µM. Moreover, the viability at 40 µM in assay [12] was determined as 46.7%.
`O=C1NC(=O)/C(=C/C2=Cc3ccccc3OC2)S1`: the IC50 in assay [1] was 101 µM; in assay [2] it was 99.4 µM; in assay [3], 98.9 µM; in assay [4] it was 192 µM; in assay [5], greater than 200 µM. The viability at 100 µM in assay [13] was 53.4%.
Take `CC1Oc2ccc(Br)cc2C=C1/C=C1/C(=O)NC(=N)N1C` (racemic): the IC50 is 56.6 µM in assay [1]; 84.8 µM in assay [2]; 51.8 µM in assay [3]; 121 µM in assay [4]; 87.7 µM in assay [5]. Moreover, the viability at 50 µM in [10] stood at 54.3%.
Turning to `CC1Oc2ccc(Br)cc2C=C1/C=C1\SC(=O)N(C)C1=O` (racemic), the IC50 in [1], in assay [2], in [3] and in [4] was greater than 50 µM throughout.

A word on the IC50: it is the concentration needed to halve the response being measured.

The record behind these values is ChEMBL document CHEMBL2311298, “2H-chromene derivatives bearing thiazolidine-2,4-dione, rhodanine or hydantoin moieties as potential anticancer agents” (Eur J Med Chem, 2013).
